Test [1] relates to A549. Put plainly: Antiproliferative activity against human A549 cells after 48 hrs by MTT assay. In kind it is functional, cell-based. The following applies: A549, 48 h. An outline of the steps:
(§1)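 MTT assay: cells seeded at 4-8 × 10³ per well, incubated overnight at 37 °C in 5% CO₂, then given fresh medium with graded compound concentrations or equal DMSO for 48 h. MTT (5 mg/mL solution) added for a further 4 h, formazan dissolved in DMSO, absorbance read at 490 nm. Six cancer cell lines tested.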
Background: Tetrazolium dyes change colour on reduction, which living cells bring about.

Test [2] deals with DNA topoisomerase 2-alpha (Homo sapiens) (UniProt P11388). Nature of the test: Inhibition of human recombinant topoisomerase 2-alpha expressed in Escherichia coli assessed as reduction in enzyme-mediated relaxation of supercoiled pBR322 DNA at 100 uM after 10 to 15 mins by agarose gel electrophoresis. In short, it runs like this: (§2)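 Relaxation of 500 ng supercoiled pBR322 by 1 unit human Topo I or Topo IIα, with or without compound, in 20 µL reaction buffer at 37 °C for 10-15 min. Reactions stopped with loading buffer, run on 0.8% agarose in TAE at 80 V for 30 min. Gels stained with ethidium bromide 2.5 µg/mL and viewed under UV.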

The target in test [3] is T1, DNA topoisomerase 1 (Homo sapiens) (UniProt P11387).
T1 sequence (whole entry): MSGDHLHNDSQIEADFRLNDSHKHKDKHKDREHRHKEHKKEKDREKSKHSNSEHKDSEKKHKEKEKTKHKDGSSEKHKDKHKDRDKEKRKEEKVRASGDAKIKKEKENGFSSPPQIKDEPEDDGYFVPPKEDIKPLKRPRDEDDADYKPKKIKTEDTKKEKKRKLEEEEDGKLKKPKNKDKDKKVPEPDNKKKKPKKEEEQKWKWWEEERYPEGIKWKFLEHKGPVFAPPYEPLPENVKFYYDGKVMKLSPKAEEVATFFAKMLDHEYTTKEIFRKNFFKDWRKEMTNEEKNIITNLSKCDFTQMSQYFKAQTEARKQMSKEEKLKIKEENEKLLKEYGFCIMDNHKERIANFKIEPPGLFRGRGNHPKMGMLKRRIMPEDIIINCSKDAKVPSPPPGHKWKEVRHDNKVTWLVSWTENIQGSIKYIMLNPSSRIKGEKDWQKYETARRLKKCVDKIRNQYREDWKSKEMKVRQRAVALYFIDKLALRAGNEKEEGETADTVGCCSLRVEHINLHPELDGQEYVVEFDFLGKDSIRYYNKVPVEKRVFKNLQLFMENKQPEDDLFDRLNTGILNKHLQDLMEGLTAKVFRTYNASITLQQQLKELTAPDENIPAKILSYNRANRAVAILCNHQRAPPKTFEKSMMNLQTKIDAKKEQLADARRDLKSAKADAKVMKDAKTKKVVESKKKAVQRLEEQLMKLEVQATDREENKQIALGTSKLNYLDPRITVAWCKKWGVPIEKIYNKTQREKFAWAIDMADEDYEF
Put plainly: Inhibition of human topoisomerase 1 assessed as reduction in enzyme-mediated relaxation of supercoiled pBR322 DNA at 50 to 100 uM after 10 to 15 mins by agarose gel electrophoresis. In short, it runs like this: as §2

In the next test the test system is HeLa. Nature of the test: Antiproliferative activity against human HeLa cells after 48 hrs by MTT assay. It is filed as functional, cell-based. An outline of the steps: as §1
Test [4] concerns A549. Put plainly: Induction of DNA damage in human A549 cells assessed as tail DNA at 10 uM after 24 hrs by propidium iodide staining based comet assay (reference value: 0.02%). In kind it is cell-based. In short, it runs like this: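 Alkaline comet assay. About 10⁵ A549 cells per well incubated 12 h, then treated 24 h in serum-free medium against a DMSO control. Cells embedded in low-melting agarose, lysed 2 h, alkaline-unwound 0.5 h at 4 °C, electrophoresed at 300 mA for 25 min in the dark. Slides neutralized, PI-stained, 50 random cells scored for % tail DNA.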

A short description of test [5]: Antiproliferative activity against human HCT116 cells after 48 hrs by MTT assay. In kind it is functional, cell-based. The following applies: HCT-116, 48 h. In short, it runs like this: as §1
The target of test [6] is DNA topoisomerase 2-alpha (Homo sapiens) (UniProt P11388). Put plainly: Inhibition of human recombinant topoisomerase 2-alpha expressed in Escherichia coli assessed as reduction in enzyme-mediated relaxation of supercoiled pBR322 DNA at 10 to 50 uM after 10 to 15 mins by agarose gel electrophoresis. In short, it runs like this: as §2
The next test concerns CCRF-CEM. Put plainly: Antiproliferative activity against human CCRF-CEM cells after 48 hrs by MTT assay. In kind it is functional, cell-based. In short, it runs like this:
as §1

A further test deals with MCF7. Nature of the test: Antiproliferative activity against human MCF7 cells after 48 hrs by MTT assay. In kind it is functional, cell-based. The conditions noted are these: MCF7, 48 h. An outline of the steps:
as §1

For the next test, the system named is Calf thymus DNA. Nature of the test: Binding affinity to calf thymus DNA after 5 mins by UV-vis spectrophotometry. In kind it is nucleic-acid assay. The conditions noted are these: Bos taurus. An outline of the steps:
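ctDNA at 0-44 µM is added to compound at 10 µM final in Tris-HCl buffer (pH 7.4). UV-vis absorption spectra are recorded after 5 min standing. The binding constant K_b is taken from a plot of absorption data against DNA concentration.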

The pIC50 is −log10 of the IC50, conventionally taken in molar units. A high value points to a low IC50.

pIC50: −log10 of the molar value. Activity calls are given as the source filed them. No cut-off for these calls is given here.

DNA topoisomerase 2-alpha (Homo sapiens), sequence (P11388 whole entry): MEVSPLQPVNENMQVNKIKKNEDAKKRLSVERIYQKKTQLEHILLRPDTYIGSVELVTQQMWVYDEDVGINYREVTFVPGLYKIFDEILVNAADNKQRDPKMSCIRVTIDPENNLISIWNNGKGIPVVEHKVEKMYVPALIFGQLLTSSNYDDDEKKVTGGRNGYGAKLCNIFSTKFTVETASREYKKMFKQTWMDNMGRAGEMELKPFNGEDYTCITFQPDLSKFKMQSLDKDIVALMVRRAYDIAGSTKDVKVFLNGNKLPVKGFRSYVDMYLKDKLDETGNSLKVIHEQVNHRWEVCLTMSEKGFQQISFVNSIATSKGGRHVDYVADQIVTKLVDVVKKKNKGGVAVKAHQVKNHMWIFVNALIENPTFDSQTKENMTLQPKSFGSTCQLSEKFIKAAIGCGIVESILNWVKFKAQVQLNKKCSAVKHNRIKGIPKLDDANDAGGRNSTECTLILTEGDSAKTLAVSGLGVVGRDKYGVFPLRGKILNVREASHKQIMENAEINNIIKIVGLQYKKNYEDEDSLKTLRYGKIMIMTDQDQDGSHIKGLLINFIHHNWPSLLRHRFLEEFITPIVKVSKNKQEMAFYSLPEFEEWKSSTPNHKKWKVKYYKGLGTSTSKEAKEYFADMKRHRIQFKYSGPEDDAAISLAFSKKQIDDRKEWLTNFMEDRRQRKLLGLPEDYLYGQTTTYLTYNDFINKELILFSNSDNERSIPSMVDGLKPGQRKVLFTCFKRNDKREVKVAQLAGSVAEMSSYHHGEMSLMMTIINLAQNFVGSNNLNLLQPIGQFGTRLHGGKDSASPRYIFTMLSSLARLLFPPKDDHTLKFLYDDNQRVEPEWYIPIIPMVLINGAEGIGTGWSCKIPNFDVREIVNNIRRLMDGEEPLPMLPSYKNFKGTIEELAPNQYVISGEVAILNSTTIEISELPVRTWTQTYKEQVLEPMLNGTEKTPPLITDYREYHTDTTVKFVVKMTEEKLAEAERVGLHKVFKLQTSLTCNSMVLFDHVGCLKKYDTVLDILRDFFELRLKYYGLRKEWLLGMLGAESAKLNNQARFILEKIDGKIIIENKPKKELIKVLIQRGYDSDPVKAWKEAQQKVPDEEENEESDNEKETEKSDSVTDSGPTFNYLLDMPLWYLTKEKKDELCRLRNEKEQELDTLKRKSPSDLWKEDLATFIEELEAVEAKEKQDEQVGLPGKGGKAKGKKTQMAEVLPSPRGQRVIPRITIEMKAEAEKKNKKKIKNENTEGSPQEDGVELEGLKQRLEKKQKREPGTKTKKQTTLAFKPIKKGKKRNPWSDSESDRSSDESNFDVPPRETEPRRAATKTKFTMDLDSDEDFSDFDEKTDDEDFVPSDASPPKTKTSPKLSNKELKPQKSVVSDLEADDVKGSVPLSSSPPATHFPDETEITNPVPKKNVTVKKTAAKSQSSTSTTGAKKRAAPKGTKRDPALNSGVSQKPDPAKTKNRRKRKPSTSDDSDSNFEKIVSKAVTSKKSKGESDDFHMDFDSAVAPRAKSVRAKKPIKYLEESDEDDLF

In the test on A549 [1], `COc1ccc2nc3cc(Cl)ccc3c(NCc3cccc(Cl)c3)c2c1` gave a negative-log IC50 (pIC50) of 5.33. Besides, the inhibition entry in test [2] was “Active”.
As for `CCc1ccc(CNc2c3ccc(Cl)cc3nc3ccc(OC)cc23)cc1`, the inhibition entry in test [3] and in test [2] was “Active” each time. In the test on A549 [1], this molecule showed a pIC50 of 5.59.
Molecule `COc1ccc2nc3cc(Cl)ccc3c(NCc3ccc(C(F)(F)F)cc3)c2c1` gave a pIC50 with A549 [1] of 5.22. Moreover, in [2], the inhibition result is “Active”.
The matching figures for `COc1ccc2nc3cc(Cl)ccc3c(NCc3ccccc3Br)c2c1`: 5.52 and “Active”.
Regarding `COc1cc([C@@H]2c3cc4c(cc3[C@@H](O[C@@H]3O[C@@H]5CO[C@@H](C)O[C@H]5[C@H](O)[C@H]3O)[C@H]3COC(=O)[C@H]23)OCO4)cc(OC)c1O` [ETOPOSIDE], the pIC50 with HeLa was 4.38; in test [5], 5.22; in the test with A549 [1], 5.42; in the test with CCRF-CEM, 6.92. Moreover, the Activity in the test with A549 [4] was 46.7%. For the same molecule, the inhibition result in test [6] is “Active”.
As for `COc1ccc2nc3cc(Cl)ccc3c(NCc3ccc(OC)c(F)c3)c2c1`, the pIC50 is 5.39 in the test with HeLa; 6.07 in test [5]; 6.02 in the test on A549 [1]; 5.51 in the test with CCRF-CEM; 5.12 in the test on MCF7. For the same molecule, the inhibition result in [2] and in test [6] was “Active” each time.
On to `COc1cccc2c1C(=O)c1c(O)c3c(c(O)c1C2=O)C[C@@](O)(C(=O)CO)C[C@@H]3O[C@H]1C[C@H](N)[C@H](O)[C@H](C)O1` [DOXORUBICIN], for which the pIC50 in the test on HeLa was 6.11; in the test on A549 [1], 7.05; in the test on CCRF-CEM it was 7.28; with MCF7 it was 6.09.
For `COc1ccc2nc3cc(Cl)ccc3c(NCc3ccc(C)cc3)c2c1`, the pIC50 in the test with A549 [1] is 5.58. For the same molecule, in test [2], the inhibition entry is “Active”.
In the test on A549 [1], `COc1ccc2nc3cc(Cl)ccc3c(NCc3ccc(C(C)(C)C)cc3)c2c1` gave a negative logarithm of the IC50 (pIC50) of 5.15. For the same molecule, in [2], the inhibition entry is “Active”.
In the case of `COc1ccc2nc3cc(Cl)ccc3c(NCc3ccc(OC(F)F)cc3)c2c1`, the negative logarithm of the IC50 (pIC50) with HeLa was 5.36; in test [5], 5.94; with A549 [1] it was 6.14; in the test on CCRF-CEM it was 5.16; with MCF7, 5.00. The inhibition result in [2] and in [6] was “Active” in each case.
Molecule `COc1ccc2nc3cc(Cl)ccc3c(NCc3cc(F)c(OC)c(F)c3)c2c1` gave a pIC50 in the test on A549 [1] of 5.74. Besides, the inhibition entry in [2] was “Active”.
`COc1ccc2nc3cc(Cl)ccc3c(NCc3ccc4c(c3)OCO4)c2c1`: the pIC50 was 5.15 with HeLa; 5.79 in [5]; 6.19 with A549 [1]; 5.70 with CCRF-CEM; 4.99 in the test on MCF7. For the same molecule, the inhibition result in [2] and in test [6] was “Active” each time.
`COc1ccc2nc3cc(Cl)ccc3c(NCc3ccccc3C(F)(F)F)c2c1` had a pIC50 in the test with A549 [1] of 5.20. In [2], the inhibition entry was “Active”.
Taken in the same sequence, the figures for `COc1ccc2nc3cc(Cl)ccc3c(NCc3cccc(F)c3)c2c1` were 5.38 and “Active”.
The matching figures for `COc1ccc2nc3cc(Cl)ccc3c(NCc3ccc(Cl)cc3)c2c1`: 5.38 and “Active”.
Turning to `COc1ccc2nc3cc(Cl)ccc3c(NCc3cccc(C(F)(F)F)c3)c2c1`, the pIC50 in the test with HeLa was 5.00; in test [5], 6.12; in the test with A549 [1] it was 6.80; in the test with CCRF-CEM, 5.29; with MCF7, 4.98. In addition, the inhibition result in test [2] and in test [6] was “Active” in each case.
`COc1cc(CNc2c3ccc(Cl)cc3nc3ccc(OC)cc23)cc(OC)c1`: in the test with A549 [1], the pIC50 is 5.04. The inhibition entry in test [2] was “Active”.
Take `COc1ccc2nc3cc(Cl)ccc3c(NCc3ccc(F)cc3)c2c1`: the inhibition result in test [3] and in test [2] was “Active” each time. This molecule also showed a pIC50 in the test on A549 [1] of 5.39.
As to `COc1ccc2nc3cc(Cl)ccc3c(NCc3ccc(Br)cc3)c2c1`, in the test on A549 [1], the pIC50 is 5.49. The inhibition result in test [2] is “Active”.
Regarding `COc1cc(NS(C)(=O)=O)ccc1Nc1c2ccccc2nc2ccccc12` [AMSACRINE], the pIC50 was 6.47 in the test with HeLa; 6.03 in test [5]; 5.22 in the test on A549 [1]; 6.74 in the test with CCRF-CEM; 4.57 in the test on MCF7. The molecule further registered a Kb in the test with Calf thymus DNA of 1.36 ×10⁵ /M.
Turning to `COc1ccc2nc3cc(Cl)ccc3c(NCc3cc(OC)c(OC)c(OC)c3)c2c1`, in the test with A549 [1], the pIC50 was 5.66. In addition, the inhibition result in [2] was “Active”.
As to `COc1ccc2nc3cc(Cl)ccc3c(NCc3ccc(OC)c(OC)c3)c2c1`, the inhibition result in [3] and in test [2] was “Active” each time. Besides, in the test on A549 [1], the pIC50 was 5.59.
Molecule `COc1ccc2nc3cc(Cl)ccc3c(NCc3ccc(F)c(F)c3)c2c1` gave a negative-log IC50 (pIC50) with A549 [1] of less than 4.60. Also, the inhibition entry in test [2] is “Active”.
In the test with A549 [1], `COc1ccc2nc3cc(Cl)ccc3c(NCc3cccc(C)c3)c2c1` showed a pIC50 of 5.65. Moreover, the inhibition entry in test [2] was “Active”.
In the test with A549 [1], `COc1ccc2nc3cc(Cl)ccc3c(NCc3ccccc3F)c2c1` showed a pIC50 of 5.55. Further, the inhibition entry in [2] is “Active”.
